Source: ChEMBL document CHEMBL1139285, “TRAIL-enhancing activity of Erythrinan alkaloids from Erythrina velutina” (Bioorg Med Chem Lett, 2009)
Values after ≈ are worked out from the molar mass of the structure shown.

Columns and labels:
Jurkat [1] = assay: Growth inhibition of human Jurkat cells at 50 ug/mL; assay type: functional
Jurkat [2] = assay: Growth inhibition of human Jurkat cells; assay type: functional, cell-based
Jurkat [3] = assay: Cytotoxicity against human Jurkat cells in presence and relative to TRAIL; assay type: functional, cell-based
Summary of the method: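 Jurkat cell proliferation test run with each isolate in combination with TRAIL, to measure enhancement of TRAIL cytotoxicity; values expressed relative to the cell proliferation rate at 0.125.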

Jurkat [4] = assay: Cytotoxicity against human Jurkat cells in presence and relative to TRAIL at 50 ug/mL; assay type: functional
Summary of the method: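 Proliferation assay in Jurkat cells exposed to each isolated alkaloid together with TRAIL. Results are expressed relative to the cell proliferation rate at […].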

| SMILES | inhibition at 50 µg/mL (Jurkat [1]) [%] | IC50 (Jurkat [2]) [µg/mL] | IC50 (Jurkat [3]) [µg/mL] | inhibition at 50 µg/mL (Jurkat [4]) [%] |
| --- | --- | --- | --- | --- |
| CO[C@H]1C=CC2=CC(=O)N3CCc4cc5c(cc4[C@]23C1)OCO5 | 37 | > 50 | 22 (≈ 70.7 µM) | – |
| COc1cc2c(cc1O)CC[N+]1([O-])CC=C3C=C[C@H](OC)C[C@]321 (stereo not given in full) | 2.4 | > 50 | > 50 | 18.9 |
| O=c1cc(-c2ccc(O)cc2)oc2cc(O)cc(O)c12 [APIGENIN] | – | 30 (≈ 111 µM) | 6.7 (≈ 24.8 µM) | – |
| COC(=O)c1cc2c(cn1)CCN1CC=C3C=C[C@H](OC)C[C@]321 [ERYMELANTHINE] | 1.1 | > 50 | > 50 | 24.2 |
| COc1cc2c(cc1O)CCN1CC=C3C=C[C@H](OC)C[C@]321 [ERYSODINE] | – | 10.8 (≈ 36.1 µM) | 4.9 (≈ 16.4 µM) | – |
| COc1cc2c(cc1OC)[C@]13C[C@@H](OC)C=CC1=CCN3CC2 [ERYSOTRINE] | 45 | > 50 | 7.2 (≈ 23 µM) | – |
| COc1cc2c(cc1O)[C@]13C[C@@H](OC)C=CC1=CCN3CC2 [ERYSOVINE] | – | 24 (≈ 80.2 µM) | 14.2 (≈ 47.4 µM) | – |
| CO[C@H]1C=CC2=CCN3CCc4cc5c(cc4[C@]23C1)OCO5 [ERYTHRALINE] | – | 23 (≈ 77.3 µM) | 5 (≈ 16.8 µM) | – |
| COc1cc2c(cc1O[C@@H]1O[C@H](CO)[C@@H](O)[C@H](O)[C@H]1O)CCN1CC=C3C=C[C@H](OC)C[C@]321 [GRYCOERYSODINE] | 4.7 | > 50 | 44 (≈ 95.3 µM) | – |
| C[N+](C)(C)[C@H](Cc1c[nH]c2ccccc12)C(=O)[O-] [HYPAPHORINE] | 5.8 | > 50 | > 50 | 20 |
| CC[C@]1(O)C[C@H]2CN(CCc3c([nH]c4ccccc34)[C@@](C(=O)OC)(c3cc4c(cc3OC)N(C=O)[C@H]3[C@@](O)(C(=O)OC)[C@H](OC(C)=O)[C@]5(CC)C=CCN6CC[C@]43[C@@H]65)C2)C1 [VINCRISTINE] | – | 0.0031 (≈ 0.00376 µM) | – | – |
